Experimental data from ChEMBL document CHEMBL3286292, “Synthesis and antimicrobial activity of amine linked bis- and tris-heterocycles” (2014).

Key:
Assay type in all cases: functional
Bacillus subtilis [1] = assay: Bactericidal activity against Bacillus subtilis after 24 hrs
Aspergillus niger [2] = assay: Antifungal activity against Aspergillus niger assessed as inhibition of spore germination at 25 ug/well after 48 hrs by agar well diffusion method; details: read-out: DIZ
Summary of the method: (§1)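 Well diffusion using 6 mm bored wells loaded with DMSO solutions at three per-well amounts, with a DMSO negative control. Plates were held at 28 °C for 48 h, then zone of inhibition diameter was measured in mm. Runs were in duplicate and averaged.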

Bacillus subtilis [3] = assay: Antibacterial activity against Bacillus subtilis assessed as growth inhibition at 25 ug/well after 24 hrs by agar well diffusion method; details: read-out: DIZ
Summary of the method: (§2)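 Agar well diffusion on […] swabbed with a 24 h broth culture. Samples were dissolved in DMSO and loaded at three per-well amounts into 6 mm wells. Incubation was 37 °C for 24 h, then inhibition zone diameter was read in mm. DMSO served as the negative control. Runs were in duplicate and averaged.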

Aspergillus niger [4] = assay: Antifungal activity against Aspergillus niger assessed as inhibition of spore germination at 50 ug/well after 48 hrs by agar well diffusion method; details: read-out: DIZ; summary of the method: as §1
Bacillus subtilis [5] = assay: Antibacterial activity against Bacillus subtilis assessed as growth inhibition at 50 ug/well after 24 hrs by agar well diffusion method; details: read-out: DIZ; summary of the method: as §2
Bacillus subtilis [6] = assay: Antibacterial activity against Bacillus subtilis assessed as growth inhibition after 24 hrs by broth dilution method
Summary of the method: (§3)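 Tube broth dilution with fresh nutrient broth as diluent and a 24 h old bacterial culture. Compound dilutions were added to the tubes, which were incubated at 37 °C for 24 h. Solvent control without sample was run in parallel. MIC was the lowest concentration showing no visible turbidity.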

Aspergillus niger [7] = assay: Antifungal activity against Aspergillus niger assessed as growth inhibition after 48 hrs by broth dilution method
Summary of the method: (§4)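 Tube broth dilution with nutrient broth as diluent. Compound dilutions were added to fungal cultures and incubated at 28 °C for 48 h. A solvent control without sample was included. MIC was the lowest concentration with no visible growth or turbidity.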

Penicillium chrysogenum [8] = assay: Fungicidal activity against Penicillium chrysogenum after 48 hrs
Staphylococcus aureus [9] = assay: Antibacterial activity against Staphylococcus aureus assessed as growth inhibition after 24 hrs by broth dilution method; summary of the method: as §3
Staphylococcus aureus [10] = assay: Antibacterial activity against Staphylococcus aureus assessed as growth inhibition at 50 ug/well after 24 hrs by agar well diffusion method; details: read-out: DIZ; summary of the method: as §2
Klebsiella pneumoniae [11] = assay: Antibacterial activity against Klebsiella pneumoniae assessed as growth inhibition at 100 ug/well after 24 hrs by agar well diffusion method; details: read-out: DIZ; summary of the method: as §2
Pseudomonas aeruginosa [12] = assay: Antibacterial activity against Pseudomonas aeruginosa assessed as growth inhibition at 50 ug/well after 24 hrs by agar well diffusion method; details: read-out: DIZ; summary of the method: as §2
Aspergillus niger [13] = assay: Fungicidal activity against Aspergillus niger after 48 hrs
Staphylococcus aureus [14] = assay: Antibacterial activity against Staphylococcus aureus assessed as growth inhibition at 25 ug/well after 24 hrs by agar well diffusion method; details: read-out: DIZ; summary of the method: as §2
Klebsiella pneumoniae [15] = assay: Antibacterial activity against Klebsiella pneumoniae assessed as growth inhibition at 50 ug/well after 24 hrs by agar well diffusion method; details: read-out: DIZ; summary of the method: as §2
Aspergillus niger [16] = assay: Ratio of MFC to MIC for Aspergillus niger
Staphylococcus aureus [17] = assay: Bactericidal activity against Staphylococcus aureus after 24 hrs
Klebsiella pneumoniae [18] = assay: Bactericidal activity against Klebsiella pneumoniae after 24 hrs
Pseudomonas aeruginosa [19] = assay: Antibacterial activity against Pseudomonas aeruginosa assessed as growth inhibition after 24 hrs by broth dilution method; summary of the method: as §3
Pseudomonas aeruginosa [20] = assay: Bactericidal activity against Pseudomonas aeruginosa after 24 hrs
Klebsiella pneumoniae [21] = assay: Antibacterial activity against Klebsiella pneumoniae assessed as growth inhibition after 24 hrs by broth dilution method; summary of the method: as §3
Pseudomonas aeruginosa [22] = assay: Antibacterial activity against Pseudomonas aeruginosa assessed as growth inhibition at 25 ug/well after 24 hrs by agar well diffusion method; details: read-out: DIZ; summary of the method: as §2
Pseudomonas aeruginosa [23] = assay: Antibacterial activity against Pseudomonas aeruginosa assessed as growth inhibition at 100 ug/well after 24 hrs by agar well diffusion method; details: read-out: DIZ; summary of the method: as §2
Penicillium chrysogenum [24] = assay: Antifungal activity against Penicillium chrysogenum assessed as growth inhibition after 48 hrs by broth dilution method; summary of the method: as §4
Bacillus subtilis [25] = assay: Antibacterial activity against Bacillus subtilis assessed as growth inhibition at 100 ug/well after 24 hrs by agar well diffusion method; details: read-out: DIZ; summary of the method: as §2
Klebsiella pneumoniae [26] = assay: Antibacterial activity against Klebsiella pneumoniae assessed as growth inhibition at 25 ug/well after 24 hrs by agar well diffusion method; details: read-out: DIZ; summary of the method: as §2
Staphylococcus aureus [27] = assay: Ratio of MBC to MIC for Staphylococcus aureus
Staphylococcus aureus [28] = assay: Antibacterial activity against Staphylococcus aureus assessed as growth inhibition at 100 ug/well after 24 hrs by agar well diffusion method; details: read-out: DIZ; summary of the method: as §2

Q: `Clc1ccc(-c2c[nH]c(Nc3cc(-c4ccc(Cl)cc4)n(-c4nc(-c5ccc(Cl)cc5)cs4)n3)n2)cc1` was tested. Which MBC (Bacillus subtilis [1]) did it give?
A: 200 µg

Q: What about the zone of inhibition at 25 µg/disc (Aspergillus niger [2]) of the same compound?
A: 33 mm

Q: What about the zone of inhibition at 25 µg/disc (Bacillus subtilis [3]) of the same compound?
A: 27 mm

Q: And the zone of inhibition at 50 µg/disc (Aspergillus niger [4])?
A: 36 mm

Q: What about the zone of inhibition at 50 µg/disc (Bacillus subtilis [5]) of the same compound?
A: 29 mm

Q: And the MIC (Bacillus subtilis [6])?
A: 50 µg

Q: What about the MIC (Aspergillus niger [7]) of the same compound?
A: 6.25 µg

Q: And the MFC (Penicillium chrysogenum [8])?
A: 100 µg

Q: And the MIC (Staphylococcus aureus [9])?
A: 6.25 µg

Q: And the zone of inhibition at 50 µg/disc (Staphylococcus aureus [10])?
A: 33 mm

Q: And the zone of inhibition at 100 µg/disc (Klebsiella pneumoniae [11])?
A: 38 mm

Q: What about the zone of inhibition at 50 µg/disc (Pseudomonas aeruginosa [12]) of the same compound?
A: 19 mm

Q: What about the MFC (Aspergillus niger [13]) of the same compound?
A: 12.5 µg

Q: And the zone of inhibition at 25 µg/disc (Staphylococcus aureus [14])?
A: 32 mm

Q: And the zone of inhibition at 50 µg/disc (Klebsiella pneumoniae [15])?
A: 34 mm

Q: And the Ratio (Aspergillus niger [16])?
A: 2

Q: And the MBC (Staphylococcus aureus [17])?
A: 12.5 µg

Q: And the MBC (Klebsiella pneumoniae [18])?
A: 200 µg

Q: And the MIC (Pseudomonas aeruginosa [19])?
A: 50 µg

Q: And the MBC (Pseudomonas aeruginosa [20])?
A: 200 µg

Q: And the MIC (Klebsiella pneumoniae [21])?
A: 50 µg

Q: What about the zone of inhibition at 25 µg/disc (Pseudomonas aeruginosa [22]) of the same compound?
A: 18 mm

Q: What about the zone of inhibition at 100 µg/disc (Pseudomonas aeruginosa [23]) of the same compound?
A: 23 mm

Q: What about the MIC (Penicillium chrysogenum [24]) of the same compound?
A: 25 µg

Q: And the zone of inhibition at 100 µg/disc (Bacillus subtilis [25])?
A: 30 mm

Q: What about the zone of inhibition at 25 µg/disc (Klebsiella pneumoniae [26]) of the same compound?
A: 32 mm

Q: What about the Ratio (Staphylococcus aureus [27]) of the same compound?
A: 2

Q: And the zone of inhibition at 100 µg/disc (Staphylococcus aureus [28])?
A: 35 mm
